NPY Y1 blocker – NPY-Y1 receptor antagonists, primary screen, cell-based. HEK293-CNG Y1 cells, membrane potential fluorescence; NPY at EC95, then isoproterenol. 1% of 200,000 active. Neuropeptide Y receptor type 1 (Homo sapiens), P25929. inhibition, % at 3.6 µM. AID 1040, 2008;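 active = inhibition above the campaign mean inhibition of all tested compounds plus 3 SD, cut at about 20% in these data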;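 note: 0% = DMSO wells given NPY plus isoproterenol and 100% = isoproterenol alone without NPY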
Target sequence (P25929 whole entry, looked up): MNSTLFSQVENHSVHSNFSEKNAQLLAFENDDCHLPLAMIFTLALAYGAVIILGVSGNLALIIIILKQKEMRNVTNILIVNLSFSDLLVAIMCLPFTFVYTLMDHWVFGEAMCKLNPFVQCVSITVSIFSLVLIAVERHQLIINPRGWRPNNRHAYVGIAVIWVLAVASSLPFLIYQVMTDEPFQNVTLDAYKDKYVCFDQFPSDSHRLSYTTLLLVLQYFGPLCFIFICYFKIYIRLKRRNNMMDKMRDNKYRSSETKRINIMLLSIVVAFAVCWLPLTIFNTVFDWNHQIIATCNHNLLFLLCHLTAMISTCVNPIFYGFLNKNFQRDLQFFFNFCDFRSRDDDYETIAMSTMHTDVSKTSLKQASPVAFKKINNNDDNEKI
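Assay system: HEK293 Y1/CNG channel cell line; Doses: single compound dose of 3.6 µM, 0.4% DMSO; Timing: dye 3 h, compound 60 min room temperature, stimulation 45 min; Technique: Membrane-potential fluorescent dye readout; Measure: % inhibition of NPY effect.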
NPY-Y2 PAM-ag – NPY-Y2 potentiators or agonists, primary screen, cell-based. AID 1359, 2008. activation, % at 3.6 µM. 0.45% of 220,000 active. cells expressing NPY-Y2, potentiator/agonist read-out. Neuropeptide Y receptor type 2 (Homo sapiens), P49146; in the data active = activation above about 27%;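 note: cells stimulated with NPY near EC25 plus isoproterenol at EC100; 0% = vehicle plus submaximal agonist and 100% = vehicle plus saturating agonist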
NPY-Y1 PAM-ag – NPY-Y1 receptor potentiators or agonists, primary screen, cell-based | AID 1304, 2008 | 0.37% of 220,000 active | activation, % at 3.6 µM | NPY-Y1 expressing cells, potentiator/agonist activation | Neuropeptide Y receptor type 1 (Homo sapiens), P25929; in the data active = activation above about 33%, passing the limit was not always enough;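 note: cells stimulated with NPY at EC10 then isoproterenol at EC100; 0% = low agonist plus stimulus and 100% = saturating agonist plus stimulus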
NPY-Y2 antag – NPY-Y2 receptor antagonists, primary screen, cell-based; Neuropeptide Y receptor type 2 (Homo sapiens), P49146; NPY-Y2 expressing cells, antagonist mode; inhibition, % at 2.7 µM; 0.99% of 140,000 active; AID 793, 2007; in the data active = inhibition above about 17%;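 note: 0% = vehicle with agonist challenge and 100% = reference antagonist with challenge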
* = called active by the depositor. Most compounds without a hit are left out; they make up all but 1.8% or so of the library.

For CCOC(=O)c1c(NC(=O)CN(CC)CC)sc2c1CCN(C(=O)OCC)C2 the results were NPY Y1 blocker 23*, NPY-Y2 PAM-ag -4, NPY-Y1 PAM-ag -26 and NPY-Y2 antag 30*.
`CC1CCCCN1CC(=O)c1c(N)n(Cc2ccccc2)c(=O)n(C)c1=O` (centres undefined) gave NPY Y1 blocker 4, NPY-Y2 PAM-ag 2 and NPY-Y1 PAM-ag 17.
For COC(=O)c1cc2c(ccn2-c2ccc(F)cc2)n1C(C)C the results were NPY Y1 blocker 35*, NPY-Y2 PAM-ag -2, NPY-Y1 PAM-ag -9 and NPY-Y2 antag 21*.
For Fc1ccccc1CNCCC(Cc1ccccc1)c1ccc2c(c1)OCO2 (centres undefined) the results were NPY Y1 blocker 10, NPY-Y2 PAM-ag 3, NPY-Y1 PAM-ag -7 and NPY-Y2 antag 6.
`O=C(NCC1(N2CCCCC2)CCCCC1)C1CC(=O)N(c2ccc3c(c2)OCCO3)C1` (centres undefined) gave NPY Y1 blocker -2, NPY-Y2 PAM-ag 4 and NPY-Y1 PAM-ag 1.
`O=C(/C=C/c1ccco1)Nc1cccnc1Cl` gave NPY-Y2 PAM-ag 3 and NPY-Y1 PAM-ag 14.
For Cc1cc(C(C)(C)C)oc1C(=O)N(CC(=O)NC1CCCC1)Cc1ccccc1Cl the results were NPY Y1 blocker 26*, NPY-Y2 PAM-ag -20, NPY-Y1 PAM-ag -31 and NPY-Y2 antag 27*.
CCc1nc(N2CCN(Cc3ccc4c(c3)OCO4)CC2)c2oc3ccccc3c2n1 was read as NPY Y1 blocker 26*, NPY-Y2 PAM-ag -45, NPY-Y1 PAM-ag -103 and NPY-Y2 antag 21*.
For COc1ccc(O)c(-c2cc(-c3cccs3)[nH]n2)c1 the results were NPY Y1 blocker -23, NPY-Y2 PAM-ag 42*, NPY-Y1 PAM-ag 58* and NPY-Y2 antag -8.
Screening COC(=O)c1c(NC(=O)CN2CCC(C(N)=O)CC2)c2c(C)cccc2n1C returned NPY Y1 blocker 8, NPY-Y2 PAM-ag 4, NPY-Y1 PAM-ag 10 and NPY-Y2 antag -2.
Screening COc1ccc(CCNCC(O)COc2cccc(Br)c2)cc1 (centres undefined) returned NPY Y1 blocker -1, NPY-Y2 PAM-ag 63* and NPY-Y1 PAM-ag 75*.
For c1ccc(Nc2nc(-c3ccncc3)cs2)cc1 the results were NPY Y1 blocker -17, NPY-Y2 PAM-ag 44*, NPY-Y1 PAM-ag 58* and NPY-Y2 antag -11.
`CCOC(=O)CSc1ccc(C(=O)Nc2ccc(Cl)cc2)cn1` gave NPY Y1 blocker 0, NPY-Y2 PAM-ag -1 and NPY-Y1 PAM-ag -11.
`CCOC(=O)N1CCC(n2c(SCC(=O)NCCC3=CCCCC3)nc3ccccc3c2=O)CC1` gave NPY Y1 blocker 36*, NPY-Y2 PAM-ag -39, NPY-Y1 PAM-ag -33 and NPY-Y2 antag 19*.
`CCOc1ccccc1N(C(=O)c1snc(C(N)=O)c1N)C(C(=O)NC1CCCC1)c1ccco1` (centres undefined) gave NPY Y1 blocker 26*, NPY-Y2 PAM-ag -2, NPY-Y1 PAM-ag -4 and NPY-Y2 antag 20*.
Screening Cn1c(CSCc2ccccc2Cl)n[nH]c1=S returned NPY Y1 blocker 3, NPY-Y2 PAM-ag -6 and NPY-Y1 PAM-ag 9.
O=C(COc1ccc2ccccc2c1CN1CCOCC1)N1CCc2ccccc21 was read as NPY Y1 blocker 22*, NPY-Y2 PAM-ag 26, NPY-Y1 PAM-ag 16 and NPY-Y2 antag 28*.
Screening Cc1cccc(Nc2nc(-c3ccncc3)cs2)c1 returned NPY Y1 blocker -21, NPY-Y2 PAM-ag 35* and NPY-Y1 PAM-ag 47*.
`COc1ccccc1CN1CCNC(=O)C1CC(=O)NC1Cc2ccccc2C1` (centres undefined) gave NPY Y1 blocker 0, NPY-Y2 PAM-ag -8 and NPY-Y1 PAM-ag -5.
Screening O=C(CSCc1c(F)cccc1Cl)NCc1cccnc1 returned NPY Y1 blocker -3, NPY-Y2 PAM-ag 16, NPY-Y1 PAM-ag 2 and NPY-Y2 antag 2.
`COC(=O)C1=C(C)NC2=C(C(=O)CCC2)C1c1cccs1` (centres undefined) gave NPY Y1 blocker 1, NPY-Y2 PAM-ag -2, NPY-Y1 PAM-ag 13 and NPY-Y2 antag 0.
For Cc1cccc(OCc2nc(C#N)c(N3CCCC3)o2)c1 the results were NPY-Y2 PAM-ag -22 and NPY-Y1 PAM-ag -9.
CCOc1ccc(N=c2oc3cc(O)ccc3cc2C(=O)NCC2CCCO2)cc1 (centres undefined) was read as NPY Y1 blocker 7, NPY-Y2 PAM-ag -3, NPY-Y1 PAM-ag 2 and NPY-Y2 antag 6.
